Screens from PubChem.
TRPC6 act: activators of mouse TRPC6 channel | AID 2550 | B-score at 10 µM | 0.13% of 310,000 active | HEK293-TRPC6 membrane potential dye fluorescence; active compounds read high | Q61143;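 active = B-score of the integrated fluorescence ratio above library mean plus 3 SD, and starting fluorescence ratio within library mean plus 5 SD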;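 also: higher score means more depolarization so channel activation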
TRPC4 inh: TRPC4 (mouse) channel inhibition; B-score at 10 µM; HEK293 TRPC4beta/mu-opioid, DAMGO-evoked Fluo4 calcium flux; active compounds read low; 0.39% of 300,000 active; AID 2247;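 active = B-score over 3 SD under the library average, no early fluorescence shift, positive overall ratio signal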
Target sequence (Q9QUQ5 whole entry, looked up): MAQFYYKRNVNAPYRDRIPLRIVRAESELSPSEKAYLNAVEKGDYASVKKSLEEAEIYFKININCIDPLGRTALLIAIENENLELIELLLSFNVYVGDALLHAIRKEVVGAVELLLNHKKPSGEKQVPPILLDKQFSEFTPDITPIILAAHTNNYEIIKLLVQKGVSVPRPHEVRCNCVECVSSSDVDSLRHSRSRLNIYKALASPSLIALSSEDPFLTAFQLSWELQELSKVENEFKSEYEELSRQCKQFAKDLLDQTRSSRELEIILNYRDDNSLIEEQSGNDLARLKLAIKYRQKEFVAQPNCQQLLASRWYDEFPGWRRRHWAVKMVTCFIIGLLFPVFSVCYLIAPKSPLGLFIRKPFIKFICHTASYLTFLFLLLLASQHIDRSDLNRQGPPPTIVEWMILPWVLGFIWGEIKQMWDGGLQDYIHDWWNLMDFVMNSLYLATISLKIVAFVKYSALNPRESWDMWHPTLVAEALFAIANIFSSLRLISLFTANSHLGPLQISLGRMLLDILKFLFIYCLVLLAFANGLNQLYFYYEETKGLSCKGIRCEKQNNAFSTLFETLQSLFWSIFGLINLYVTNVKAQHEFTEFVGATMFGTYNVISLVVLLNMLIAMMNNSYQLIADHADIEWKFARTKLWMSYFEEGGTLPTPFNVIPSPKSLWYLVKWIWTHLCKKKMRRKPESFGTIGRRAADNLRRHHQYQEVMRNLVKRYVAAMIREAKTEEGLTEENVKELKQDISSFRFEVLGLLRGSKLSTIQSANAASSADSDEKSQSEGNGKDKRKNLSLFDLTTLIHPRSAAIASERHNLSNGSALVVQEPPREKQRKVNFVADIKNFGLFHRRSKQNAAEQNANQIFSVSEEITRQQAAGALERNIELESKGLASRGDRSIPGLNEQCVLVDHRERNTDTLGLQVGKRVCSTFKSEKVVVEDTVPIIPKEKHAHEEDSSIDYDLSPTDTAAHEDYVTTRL
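System: stable TRPC4beta/mu-opioid receptor HEK293 cells; Dosing: single-point compound dosing; Measured by: Fluo4 Ca2+ flux fluorescence; Read-out basis: per-well B score of integrated baseline-normalized Fluo4 ratio.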
FID counter: counter-screen for HCV NS3 helicase inhibitors: DNA intercalator displacement | AID 1845 | 0.17% of 290,000 active | inhibition, % at 7.9 µM | DNA fluorescent intercalator displacement, fluorescence; in the data active = inhibition above about 37%;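 also: 0% = vehicle and 100% = reference compound; higher means more ethidium bromide displaced from hairpin DNA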
TRPC4 act: TRPC4 (mouse) channel activation; Q9QUQ5; HEK293 TRPC4beta/mu-opioid, Fluo4 calcium fluorescence; active compounds read high; B-score at 10 µM; 0.49% of 310,000 active; AID 2237;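 active = B-score above 5 SD of library B-scores, and initial fluorescence ratio not above library mean plus 5 SD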;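 also: positive B-score marks a calcium rise read as TRPC4 activation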
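Material: HEK293 stable line with TRPC4beta plus mu-opioid receptor; technique: Fluo4 calcium-sensitive dye fluorescence, kinetic, 1 Hz baseline; timing: Fluo4 dye loading 45 min at room temperature, 110 s recording; controls: assay buffer as low control, maximal DAMGO as high control; read-out: integrated baseline-normalised fluorescence ratio, converted to per-well B score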
TRPC4 PAM: allosterically enhances the mouse TRPC4 cation channel; HEK293 TRPC4beta/mu-opioid, DAMGO EC20, Fluo-4 Ca2+ flux; active compounds read high; B-score at 10 µM; 0.42% of 310,000 active; AID 2227;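 active = B-score of calcium response area above 5 SD of library B-scores, with initial fluorescence ratio within 5 SD of library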;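 also: B-score of integrated fluorescence ratio over time as area under calcium response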
TRPC6 inhibitor: inhibitors of mouse TRPC6 channel | Q61143 | 1.1% of 310,000 active | AID 2553 | B-score at 10 µM | HEK293-TRPC6, membrane potential dye, ACh-evoked depolarization; active compounds read low;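 active = B-score under library mean minus 3 SD, initial fluorescence not abnormally high, positive integrated signal ratio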;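 also: B-score derived from integrated fluorescence ratio over the kinetic read; more negative B-score means stronger inhibition of depolarization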
TRPC4 sel inh 2: second check of whether TRPC6 inhibitors also affect mouse TRPC4; shares compounds with TRPC6 inhibitor; HEK293 TRPC4/MOR, membrane potential dye fluorescence; channel activated by saturating DAMGO dose; inhibition, % at 10 µM; 42% of 920 active;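 active = compounds whose fluorescence signal differed from control wells by over 3 SD, either direction, in both duplicate plates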
TRPC4 spec: selectivity of TRPC6 inhibitors: effect on mouse TRPC4; shares compounds with TRPC6 inhibitor; AID 2777; HEK293 TRPC4/mu-opioid, membrane potential fluorescence; activity change, negative = inhibition, % at 10 µM; 61% of 920 active;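 active = rise or fall in signal beyond 3 SD of buffer-only wells in both replicate plates, either sign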;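 also: integrated kinetic ratio of fluorescence range over baseline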
HEK293 MPD ctr 2-1: second counter-screen for TRPC6 inhibitors: parental HEK293 cells. shares compounds with TRPC6 inhibitor. parental HEK293 membrane potential dye fluorescence; maximal acetylcholine challenge after compound addition. signal change vs control, % at 10 µM. 31% of 920 active. AID 2779;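 active = membrane potential signal moving either way by over 3 SD of the maximum-effect control, in both duplicate plates, meaning non-specific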
HEK293 MPD ctr-1: parental HEK293 nonspecific activity of TRPC6 inhibitors | parental HEK293 membrane potential dye fluorescence | shares compounds with TRPC6 inhibitor | 60% of 920 active | membrane potential signal change, % at 10 µM;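 active = membrane potential signal shifting up or down by more than 3 SD of buffer-only wells, on both duplicate plates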
HEK293 MPD ctr-2: parental HEK293 nonspecific activity of TRPC6 modulators. shares compounds with TRPC6 inhibitor. membrane potential dye fluorescence. membrane potential signal change, % at 10 µM. 51% of 2,400 active;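 active = membrane potential signal moves up or down beyond 5 SD from buffer-only wells, on both duplicate plates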
HEK293 MPD ctr 2-2: second counter-screen for TRPC6 modulators: effect in parental HEK293 cells. shares compounds with TRPC6 inhibitor. membrane potential dye fluorescence; after compound, maximal acetylcholine stimulation. inhibition, % at 10 µM. 14% of 2,400 active. AID 488926;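 active = membrane potential signal drops by more than 5 SD from the mean control signal, in both duplicate plates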;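 also: plate controls were acetylcholine ECmax control wells for no effect and buffer only wells for full effect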
TRPC4/MOR mod: selectivity of TRPC6 modulators against mouse TRPC4 | shares compounds with TRPC6 inhibitor | HEK293 TRPC4/mu-opioid, membrane potential fluorescence | percent change from control (negative = decrease, positive = increase), % at 10 µM | 69% of 2,400 active | AID 488927;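 active = membrane potential signal moved up or down beyond 5 SD of buffer control wells, in both duplicate plates, actives on both sides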;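 also: plate controls were assay buffer wells for no effect and DAMGO maximal-effect wells for full effect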
TRPC4 ctr inh 2: mouse TRPC4 off-target activity of TRPC6 modulators, second screen; shares compounds with TRPC6 inhibitor; HEK293 TRPC4/mu-opioid, membrane potential dye fluorescence; stimulated with maximal-effect DAMGO; inhibition, % at 10 µM; 55% of 2,400 active;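 active = drop in membrane potential signal beyond 5 SD of the control wells in both duplicate plates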;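 also: TRPC4 counter screen for TRPC6 hits run under conditions tuned for TRPC6 not TRPC4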
TRPC6 inh conf: mouse TRPC6 inhibitor confirmation; shares compounds with TRPC6 inhibitor; HEK293-TRPC6, membrane potential dye, ACh-evoked depolarization; inhibition, % at 10 µM; 43% of 3,300 active; AID 488960;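 active = fluorescence ratio falls more than 5 SD below the full-stimulation control mean, in both duplicate runs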;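 also: integrated fluorescence ratio of peak minus minimum over baseline after agonist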
TRPC6 act confirm: mouse TRPC6 activator confirmation. 11% of 2,800 active. HEK293-TRPC6 membrane potential dye fluorescence, FDSS. AID 488961. shares compounds with TRPC6 inhibitor. activation, % at 10 µM;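 active = ratio signal rise beyond 5 SD above unstimulated control wells' mean, seen in both duplicate runs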;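 also: plate controls were buffer EC0 wells for no effect and acetylcholine ECmax response for full effect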
Active calls of the source: *; i = inactive; . = no result given. Only some compounds are listed: those with a hit (about 2.3% of all), similar ones and a draw of the others.

SMILES	TRPC6 act	TRPC4 inh	FID counter	TRPC4 act	TRPC4 PAM	TRPC6 inhibitor	HEK293 MPD ctr-2	HEK293 MPD ctr 2-2	TRPC4/MOR mod	TRPC4 ctr inh 2	TRPC6 inh conf	TRPC6 act confirm	others
Cn1c(N)c(S(=O)(=O)N2CCCC2)c(=O)n(C)c1=O	i	i	-2.5	i	i	i	.	.	.	.	.	.
CN1CCN(CC(=O)Nc2cc(N(C)C)nc3ccccc23)CC1	i	i	73.4*	i	i	-6.79*	-154.5%*	i	-25.5%*	44.0%*	i	i
Cc1ccccc1C(=O)Nc1ccc(S(=O)(=O)N2CCCC2)cc1	i	i	-11.3	i	i	i	.	.	.	.	.	.
CN(Cc1ccc(OC(F)F)cc1)C(=O)c1ccccc1Sc1ccccc1C#N	i	i	-36.3	i	i	i	.	.	.	.	.	.
COC(=O)c1[nH]c2ccc(Br)cc2c1NC(=O)CN1CCN(C2CCCCC2)CC1	i	i	18.5	i	i	-16.8*	.	.	.	.	94.1%*	i	TRPC4 sel inh 2=29.5%*;TRPC4 spec=-24.1%*;HEK293 MPD ctr 2-1=20.0%*;HEK293 MPD ctr-1=-268.5%*
CCc1ccc(C(=O)NNC(=O)c2ccc3c(=O)n4c(nc3c2)CCC4)cc1	i	i	-12.8	i	i	i	.	.	.	.	.	.
CCOC(=O)C1(CCOc2ccccc2)CCN(C(=O)CCSC)CC1	i	i	-36.1	i	i	i	.	.	.	.	.	.
CS(=O)(=O)c1ccc2nc(NC(=O)CN3C(=O)NC4(CCCC4)C3=O)sc2c1	i	i	1.8	i	i	i	.	.	.	.	.	.
O=C(Oc1ccc2c(c1)OCC2=O)c1ccccc1	i	i	-3.8	i	i	-5.8*	i	i	i	i	i	.
CCCCN(C)CCCNC(=O)c1cn(CC)c2ccc(S(=O)(=O)N3CCc4ccccc4C3)cc2c1=O	i	i	19.9	i	i	-6.87*	.	.	.	.	i	i	TRPC4 sel inh 2=52.0%*;TRPC4 spec=-17.6%*;HEK293 MPD ctr 2-1=i;HEK293 MPD ctr-1=-159.5%*
COc1cc(Nc2c3c(nc4ccccc24)CCCC3)cc(OC)c1OC	i	i	8.1	i	i	-6.14*	-96.0%*	i	-20.5%*	37.5%*	i	i
CCN(CC)CCCNc1cc(C)nc2cc(-c3cccs3)nn12	i	i	30.2	i	i	-7.54*	-415.5%*	i	-62.0%*	51.5%*	44.5%*	i
Nc1c2c(nc3ccccc13)CCC2	i	-5*	2.8	i	i	-6.99*	-279.0%*	i	-42.0%*	70.0%*	i	i
O=C(/C=C/NNC(=O)c1ccccc1)c1ccccc1	i	i	-9.5	i	i	-6.16*	i	i	i	i	i	i
CC(=O)/C(=N/Nc1ccc([N+](=O)[O-])cc1)N1CCCc2ccccc21	i	i	2.3	i	i	i	.	.	.	.	.	.
CCCCOc1ccc(CN2CCSCC2)cc1	i	i	2.9	i	i	i	.	.	.	.	.	.
COC(=O)c1c(N2C(=O)Nc3ccccc3N2O)sc2c1CCCC2	11.8*	i	-26.8	i	i	i	155.0%*	i	18.5%*	i	i	75.5%*
O=C(c1ccccc1[N+](=O)[O-])N1CC2C3C=CC(C3)C2C1 (configuration not stated)	i	i	0.6	i	i	-5.45*	i	i	i	i	i	i
Cc1nccn1CCc1n[nH]c(=S)n1Cc1ccccc1	i	i	-1.2	i	i	-6.51*	i	i	i	i	69.0%*	i
COc1ccc(OC)c2c(C)cc(N3CCCCCC3)nc12	i	-5*	1.0	i	i	-6.63*	.	.	.	.	i	i	TRPC4 sel inh 2=74.5%*;TRPC4 spec=-22.1%*;HEK293 MPD ctr 2-1=i;HEK293 MPD ctr-1=-419.0%*
O=C(NCCc1ccccc1)C(c1ccc(F)cc1)N(C(=O)c1csnn1)C1CC1 (configuration not stated)	i	i	-36.4	i	i	i	.	.	.	.	.	.
CC(C)n1cnc2c(N(C)c3ccccc3)nc(N(CCN(C)C)Cc3ccccc3)nc21	i	i	.	110*	i	-5.79*	87.0%*	i	40.0%*	96.5%*	48.5%*	i
CCOC(=O)c1c(NC(=O)c2ccc(S(=O)(=O)N(C)CC3CCCO3)cc2)sc2c1CCN(C)C2 (configuration not stated)	i	i	26.8	i	i	-5.24*	167.0%*	i	-29.5%*	i	i	i
CCOc1ccc(S(=O)(=O)N(CC)CC(=O)NCc2ccncc2)cc1C	i	i	-16.1	i	i	i	.	.	.	.	.	.
CCN(CC)S(=O)(=O)c1ccc2c(c1)c(=O)c(C(=O)NCCN(C)CCc1ccccc1)cn2C	i	i	13.7	i	i	-5.36*	-64.5%*	i	-17.0%*	63.0%*	i	i
